Measurements published in ChEMBL document CHEMBL2346510, “Synthesis and antifungal evaluation of 7-arylamino-5,8-dioxo-5,8-dihydroisoquinoline-4-carboxylates” (2013).
Values after ≈ are worked out from the molar mass of the structure shown.

Experiments:
Type in all cases: functional
Aspergillus flavus = assay: Antifungal activity against Aspergillus flavus KCCM 11899 after 2 days by two fold broth dilution method; details: KCCM 11899, 48 h
Outline: (§1)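 Twofold broth dilution in modified Sabouraud dextrose broth, inoculum about 1 × 10⁵ cells/mL. Compounds were tested at final concentrations of […]. Plates were incubated at 37 °C and the MIC was read after 2 days. Fluconazole and 5-fluorocytosine served as reference agents.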

Aspergillus niger = assay: Antifungal activity against Aspergillus niger KCTC 1231 after 2 days by two fold broth dilution method; details: KCTC 1231, 48 h; outline: as §1
Cryptococcus neoformans = assay: Antifungal activity against Cryptococcus neoformans KCCM 50564 after 1 day by two fold broth dilution method; details: KCCM 50564, 24 h
Outline: (§2)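 Yeasts were tested by twofold broth dilution in modified Sabouraud dextrose broth with about 1 × 10⁵ cells/mL inoculum. Final compound concentrations ran from […]. Incubation was at 37 °C with the MIC read after 1 day. Fluconazole and 5-fluorocytosine were the standard comparators.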

Candida albicans = assay: Antifungal activity against Candida albicans Berkout KCCM 50235 after 1 day by two fold broth dilution method; details: Berkout KCCM 50235, 24 h; outline: as §2
Candida tropicalis = assay: Antifungal activity against Candida tropicalis Berkout KCCM 50662 after 1 day by two fold broth dilution method; details: Berkout KCCM 50662, 24 h; outline: as §2
Pichia kudriavzevii = assay: Antifungal activity against Candida krusei Berkout KCCM 11655 after 1 day by two fold broth dilution method; details: Berkout KCCM 11655, 24 h; outline: as §2

Row | Structure (SMILES) | MIC (Aspergillus flavus) | MIC (Aspergillus niger) | MIC (Cryptococcus neoformans) | MIC (Candida albicans) | MIC (Candida tropicalis) | MIC (Pichia kudriavzevii)
1 | COC(=O)c1c(C)nc(C)c2c1C(=O)C(Cl)=C(Nc1ccc(OC)cc1)C2=O | 6.3 µg/mL (≈ 15.7 µM) | 3.2 µg/mL (≈ 7.98 µM) | 3.2 µg/mL (≈ 7.98 µM) | 1.6 µg/mL (≈ 3.99 µM) | 12.5 µg/mL (≈ 31.2 µM) | 12.5 µg/mL (≈ 31.2 µM)
2 | COC(=O)c1c(C)nc(C)c2c1C(=O)C=C(Nc1ccc(I)cc1)C2=O | 12.5 µg/mL (≈ 27 µM) | 12.5 µg/mL (≈ 27 µM) | 6.3 µg/mL (≈ 13.6 µM) | 12.5 µg/mL (≈ 27 µM) | 12.5 µg/mL (≈ 27 µM) | 12.5 µg/mL (≈ 27 µM)
3 | COC(=O)c1c(C)nc(C)c2c1C(=O)C(Br)=C(Nc1ccc(Cl)cc1)C2=O | 12.5 µg/mL (≈ 27.8 µM) | 12.5 µg/mL (≈ 27.8 µM) | 12.5 µg/mL (≈ 27.8 µM) | 25 µg/mL (≈ 55.6 µM) | 6.3 µg/mL (≈ 14 µM) | 25 µg/mL (≈ 55.6 µM)
4 | COC(=O)c1c(C)nc(C)c2c1C(=O)C(Cl)=C(Nc1ccc(F)c(F)c1)C2=O | 6.3 µg/mL (≈ 15.5 µM) | 1.6 µg/mL (≈ 3.93 µM) | 12.5 µg/mL (≈ 30.7 µM) | 1.6 µg/mL (≈ 3.93 µM) | 25 µg/mL (≈ 61.5 µM) | 6.3 µg/mL (≈ 15.5 µM)
5 | COC(=O)c1c(C)nc(C)c2c1C(=O)C(Cl)=C(Nc1ccc(C#N)cc1)C2=O | 6.3 µg/mL (≈ 15.9 µM) | 6.3 µg/mL (≈ 15.9 µM) | 1.6 µg/mL (≈ 4.04 µM) | 1.6 µg/mL (≈ 4.04 µM) | 12.5 µg/mL (≈ 31.6 µM) | 12.5 µg/mL (≈ 31.6 µM)
6 | OC(Cn1cncn1)(Cn1cncn1)c1ccc(F)cc1F [FLUCONAZOLE] | 25 µg/mL (≈ 81.6 µM) | 25 µg/mL (≈ 81.6 µM) | 6.3 µg/mL (≈ 20.6 µM) | 50 µg/mL (≈ 163 µM) | 6.3 µg/mL (≈ 20.6 µM) | 25 µg/mL (≈ 81.6 µM)
7 | COC(=O)c1c(C)nc(C)c2c1C(=O)C(Br)=C(Nc1ccc(F)cc1)C2=O | 12.5 µg/mL (≈ 28.9 µM) | 6.3 µg/mL (≈ 14.5 µM) | 6.3 µg/mL (≈ 14.5 µM) | 6.3 µg/mL (≈ 14.5 µM) | 6.3 µg/mL (≈ 14.5 µM) | 12.5 µg/mL (≈ 28.9 µM)
8 | COC(=O)c1c(C)nc(C)c2c1C(=O)C=C(Sc1ccc(C)cc1)C2=O | 3.2 µg/mL (≈ 8.71 µM) | 6.3 µg/mL (≈ 17.1 µM) | 1.6 µg/mL (≈ 4.35 µM) | 6.3 µg/mL (≈ 17.1 µM) | 6.3 µg/mL (≈ 17.1 µM) | 12.5 µg/mL (≈ 34 µM)
9 | COC(=O)c1c(C)nc(C)c2c1C(=O)C(Br)=C(Nc1ccc(Br)cc1)C2=O | 3.2 µg/mL (≈ 6.48 µM) | 1.6 µg/mL (≈ 3.24 µM) | 12.5 µg/mL (≈ 25.3 µM) | 1.6 µg/mL (≈ 3.24 µM) | 1.6 µg/mL (≈ 3.24 µM) | 12.5 µg/mL (≈ 25.3 µM)
10 | COC(=O)c1c(C)nc(C)c2c1C(=O)C(Br)=C(Nc1ccc(OC)cc1)C2=O | 12.5 µg/mL (≈ 28.1 µM) | 1.6 µg/mL (≈ 3.59 µM) | 1.6 µg/mL (≈ 3.59 µM) | 0.8 µg/mL (≈ 1.8 µM) | 12.5 µg/mL (≈ 28.1 µM) | 1.6 µg/mL (≈ 3.59 µM)
11 | COC(=O)c1c(C)nc(C)c2c1C(=O)C=CC2=O | 50 µg/mL (≈ 204 µM) | > 100 µg/mL | 50 µg/mL (≈ 204 µM) | 25 µg/mL (≈ 102 µM) | 12.5 µg/mL (≈ 51 µM) | 50 µg/mL (≈ 204 µM)
12 | COC(=O)c1c(C)nc(C)c2c1C(=O)C(Br)=C(Nc1ccc(F)c(F)c1)C2=O | 12.5 µg/mL (≈ 27.7 µM) | 6.3 µg/mL (≈ 14 µM) | 12.5 µg/mL (≈ 27.7 µM) | 6.3 µg/mL (≈ 14 µM) | 1.6 µg/mL (≈ 3.55 µM) | 25 µg/mL (≈ 55.4 µM)
